Published values of several laboratories.
Each line is one published result; the experiments were not run side by side.
Target: Megakaryocyte-associated tyrosine-protein kinase (MATK, Homo sapiens, UniProt P42679)
Residues used in one study (P42679 1-507): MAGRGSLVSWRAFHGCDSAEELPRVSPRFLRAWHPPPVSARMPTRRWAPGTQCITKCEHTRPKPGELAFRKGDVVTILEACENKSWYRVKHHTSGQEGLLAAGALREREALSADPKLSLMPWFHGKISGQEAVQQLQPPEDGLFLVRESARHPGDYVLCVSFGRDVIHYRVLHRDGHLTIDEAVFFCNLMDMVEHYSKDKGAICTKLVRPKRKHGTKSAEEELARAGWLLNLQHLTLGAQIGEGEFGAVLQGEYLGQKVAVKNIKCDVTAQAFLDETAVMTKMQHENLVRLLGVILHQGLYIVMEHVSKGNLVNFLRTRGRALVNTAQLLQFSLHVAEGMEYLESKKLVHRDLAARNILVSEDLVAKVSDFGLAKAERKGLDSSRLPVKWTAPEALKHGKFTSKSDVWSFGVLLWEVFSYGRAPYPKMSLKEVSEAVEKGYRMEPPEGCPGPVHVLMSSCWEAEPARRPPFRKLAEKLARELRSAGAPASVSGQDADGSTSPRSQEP

Compound | assay | setting | remaining binding [%]
N[C@@H]1CCN(c2nccc(-c3cnn4ncccc34)n2)C1 | binding | 1 µM | 100
Nc1ncc2c(n1)-c1c([nH]c3ccc(C#CC4CC4)cc13)CCCC2 | binding, competition with immobilised ligand | 1 µM | 100
CC1CCCN1c1nccc(-c2cnn3ncccc23)n1 (stereo not drawn) | binding | 1 µM | 100
Cc1cnc(Nc2ccc(C(=O)N3CCC(N4CCCC4)CC3)cc2)nc1-c1cc2ccccc2s1 | binding, competition with immobilised ligand | 1 µM | 30
F[C@@H]1CCN(c2nccc(-c3cnn4ncccc34)n2)C1 | binding | 1 µM | 80
O=C1CCc2cc(Nc3cc(OC4CCOCC4)c([N+](=O)[O-])cc3Cl)ccc2N1 | cell-free assay, competition with immobilised ligand | 1 µM | 100
O=C(NCCCN1CCOCC1)c1ccc(Nc2nccc(-c3cc4ccccc4s3)n2)cc1 | binding, competition with immobilised ligand | 1 µM | 55
CN(C)c1ncc(F)c(-c2cnn3ncccc23)n1 | binding | 1 µM | 79
C=CC(=O)N1CCC(C(=O)NCC(=O)N2CCN(c3nc(-c4cnc(N)nc4C(F)F)nc(N4CCOCC4)n3)CC2)CC1 | binding, competition with immobilised ligand | 1 µM | 78
O=C(Nc1c[nH]nc1C(=O)NC1CCNCC1)c1cc(F)cc(F)c1 | binding, competition with immobilised ligand | 1 µM | 84
O=C(c1ccc(Nc2ncc(Cl)c(-c3ccc(Cl)s3)n2)cc1)N1CCC(N2CCCC2)CC1 | binding, competition with immobilised ligand | 1 µM | 50
CO[C@@H](C)c1c(Nc2ccc([C@@H](N(C)C(=O)C3CCS(=O)(=O)CC3)C(F)(F)F)cc2)cnc2cc(Cl)nn12 | cell-free assay, competition with immobilised ligand | 1 µM | 98
C[C@H]1CCN(c2nccc(-c3cnn4ncccc34)n2)C1 | binding | 1 µM | 90
NS(=O)(=O)c1cc(NC(=O)Cc2ccccc2)ccc1Oc1cccc(Cl)c1 | cell-free assay, competition with immobilised ligand | 1 µM | 68
C[C@@H](c1ccc(-n2cnc3c(N)ncnc32)cc1)N1CCc2nn(C)c(Cc3ccccc3)c2C1=O | binding, competition with immobilised ligand | 0.1 µM | 69
FC(F)(F)c1ccc2c(c1)nc(-c1cccnc1)n2C1CC1 | cell-free assay, competition with immobilised ligand | 1 µM | 100
CN(C)c1nccc(-c2cnc3ncccn23)n1 | binding | 1 µM | 50
O=C(N[C@H]1CCCCC/C=C\C2C[C@@]2(C(=O)O)NC(=O)[C@@H]2C[C@@H](Oc3ccncc3)CN2C1=O)OC1CCCC1 (stereo partly drawn) | binding, competition with immobilised ligand | 1 µM | 41
CCN1CCN(Cc2ccc(C(=O)Nc3ccc(C)c(Oc4ccc5c(c4)CC(=O)N5)c3)cc2C(F)(F)F)CC1 | binding, competition with immobilised ligand | 1 µM | 100
COc1cnc(Nc2cccc(S(N)(=O)=O)c2)nc1N1CCN(c2ccccc2)CC1 | binding, competition with immobilised ligand | 1 µM | 57
CS(=O)(=O)N1CCCC(NC(=O)[C@H](CCC2CCCCC2)NC(=O)c2ccc(CNc3ncnc4c3nnn4-c3ccccc3)cc2)C1 (stereo partly drawn) | cell-free assay, competition with immobilised ligand | 0.1 µM | 100
